A short description of data set [1]: Inhibition of Staphylococcus aureus biotin protein ligase assessed as reduction in 3H-biotin incorporation into Staphylococcus aureus pyruvate carboxylase biotin domain after 10 mins by liquid scintillation counting analysis. In a few lines: (§1)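 Recombinant S. aureus BPL; enzymatic incorporation of radiolabeled biotin onto an acceptor protein measured across varying inhibitor concentrations to give IC50. Ki calculated from IC50 assuming competitive inhibition versus biotin, using the known KM for biotin.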

The target of data set [2] is T1, Biotin--protein ligase (Homo sapiens, UniProt P50747).
T1 sequence (P50747 whole entry): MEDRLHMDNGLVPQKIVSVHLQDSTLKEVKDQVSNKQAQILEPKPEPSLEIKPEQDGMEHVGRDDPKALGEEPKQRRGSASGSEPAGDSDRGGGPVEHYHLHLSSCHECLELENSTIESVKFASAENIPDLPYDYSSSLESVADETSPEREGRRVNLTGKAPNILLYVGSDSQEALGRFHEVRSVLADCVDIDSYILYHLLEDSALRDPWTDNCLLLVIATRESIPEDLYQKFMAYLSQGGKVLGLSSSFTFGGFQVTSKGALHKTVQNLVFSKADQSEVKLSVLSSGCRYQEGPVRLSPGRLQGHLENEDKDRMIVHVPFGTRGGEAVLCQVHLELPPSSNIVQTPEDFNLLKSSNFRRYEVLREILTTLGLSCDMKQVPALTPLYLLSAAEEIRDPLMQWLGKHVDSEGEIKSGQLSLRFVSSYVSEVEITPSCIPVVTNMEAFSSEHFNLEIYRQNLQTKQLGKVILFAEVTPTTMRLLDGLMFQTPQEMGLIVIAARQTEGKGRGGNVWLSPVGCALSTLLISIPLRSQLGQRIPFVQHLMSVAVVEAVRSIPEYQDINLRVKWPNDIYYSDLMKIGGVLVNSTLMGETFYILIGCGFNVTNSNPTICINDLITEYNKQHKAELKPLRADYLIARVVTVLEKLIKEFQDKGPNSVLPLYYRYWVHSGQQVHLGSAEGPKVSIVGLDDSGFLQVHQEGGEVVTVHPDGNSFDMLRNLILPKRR
Put plainly: Inhibition of human biotin protein ligase assessed as reduction in 3H-biotin incorporation into pyruvate carboxylase biotin domain after 10 mins by liquid scintillation counting analysis. In a few lines:
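Recombinant human BPL; radiolabeled biotin transfer onto an acceptor protein measured with 100 μM compound included in the assay medium.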

Data set [3] concerns Staphylococcus aureus. The data set can be described thus: Growth inhibition of Staphylococcus aureus ATCC 49775 after 16 to 20 hrs by microbroth dilution method relative to control. The data set is classed as functional. More on the design: concentration or dose not given beside the values. In a few lines:
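S. aureus ATCC 49775 cultured with compound; growth read spectrophotometrically at 600 nm 20 h post-treatment. Activity called where culture optical density fell by >40% relative to nontreated controls.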
In general terms: In broth dilution the organism is exposed to a series of concentrations in liquid medium.

Data set [4] deals with Staphylococcus aureus. The data set can be described thus: Growth inhibition of Staphylococcus aureus RN4220 harboring pCN51 at 16 ug/ml measured every 30 mins for 16 hrs. The data set is classed as functional. The method, boiled down:
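Cultures grown in medium with 16 μg/mL compound for 16 h; optical density read every 30 min and compared with nontreated controls. Part of a target-overexpression test of the BPL mechanism.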

The nature of data set [5]: Cytotoxicity against human HepG2 cells assessed as decrease in cell viability at 40 ug/ml after 24 to 48 hrs by WST-1 assay. It is filed as toxicity, cell-based. The method, boiled down:
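Cultured HepG2 cells (ATCC HB-8065) exposed to compound at a single concentration of 40 μg/mL to assess cytotoxicity.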

A short description of data set [6]: Selectivity ratio of Ki for Staphylococcus aureus C-terminal His6-tagged biotin protein ligase to Ki for human C-terminal His6-tagged biotin protein ligase. The method, boiled down:
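Recombinant S. aureus and human BPLs; enzymatic incorporation of radiolabeled biotin onto an acceptor protein measured across varying compound concentrations. IC50 converted to Ki assuming competition with biotin, using the known biotin KM. Human enzyme tested with 100 μM compound in the assay.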

The nature of data set [7]: Inhibition of Staphylococcus aureus C-terminal His6-tagged biotin protein ligase assessed as reduction in 3H-biotin incorporation into biotin domain of substrate. In a few lines:
as §1

Active and inactive are the calls of the source. No cut-off for these calls is given here.

One may read the Ki as a measure of affinity in units of concentration, obtained from inhibition or displacement. In the case of `O=C1N[C@H]2[C@H](CS[C@H]2CCCCCc2cn(Cc3ccc(F)c(F)c3)nn2)N1`, the Ki was above 10 µM in data set [1] and above 16 µM in data set [2].

Take `COc1ccccc1Cn1cc(CCCCC[C@@H]2SC[C@@H]3NC(=O)N[C@@H]32)nn1`: the Ki in data set [1] was 0.53 µM; in data set [2], above 16 µM.

`CC(C)(C)c1ccc(Cn2cc(CCCCC[C@@H]3SC[C@@H]4NC(=O)N[C@@H]43)nn2)cc1`: the inhibitory constant (Ki) in data set [1] is 1.1 µM; in data set [2], above 16 µM. Moreover, in data set [3], the “growth inhibition (GI)” value is reported as above 40%.

For the compound `O=C1N[C@H]2[C@H](CS[C@H]2CCCCCc2cn(Cc3cccc(C(F)(F)F)c3)nn2)N1`, the Ki was above 10 µM in data set [1] and above 16 µM in data set [2].

For `O=C1N[C@H]2[C@H](CS[C@H]2CCCCCc2cn(Cc3ccc(O)cc3)nn2)N1`, the inhibition constant (Ki) in data set [1] was 1.59 µM; in data set [2], above 16 µM.

As for `Cc1ccc(Cn2cc(CCCCC[C@@H]3SC[C@@H]4NC(=O)N[C@@H]43)nn2)cc1`, the Ki was above 10 µM in data set [1] and above 16 µM in data set [2].

For `O=C1N[C@H]2[C@H](CS[C@H]2CCCCCc2cn(Cc3ccccc3F)nn2)N1`, the Ki was above 10 µM in data set [1] and above 16 µM in data set [2].

With `Nc1ccc(Cn2cc(CCCCC[C@@H]3SC[C@@H]4NC(=O)N[C@@H]43)nn2)cc1`, the results for the Ki in data set [1] and in data set [2] were above 10 µM and above 16 µM, respectively.

In the case of `O=C1N[C@H]2[C@H](CS[C@H]2CCCCCc2cn(Cc3ccccc3Br)nn2)N1`, the inhibition constant Ki in data set [1] was 0.96 µM; in data set [2] it was above 16 µM. In addition, the “growth inhibition (GI)” value in data set [3] was above 40%.

With `O=C1N[C@H]2[C@H](CS[C@H]2CCCCCc2cn(Cc3ccc(C(F)(F)F)cc3)nn2)N1`, the figures for the inhibition constant (Ki) in data set [1] and in data set [2] were above 10 µM and above 16 µM, respectively.

For `O=C1N[C@H]2[C@H](CS[C@H]2CCCCCc2cn(Cc3cccc(F)c3)nn2)N1`, the values for the inhibition constant (Ki) in data set [1] and in data set [2] were 0.28 µM and above 16 µM, respectively. Moreover, the “growth inhibition (GI)” value in data set [3] was above 40%. Moreover, in data set [4], the “growth inhibition (GI)” value is “Active”. In addition, in data set [5], the Activity was above 40 µg/mL.

As for `Cc1cccc(Cn2cc(CCCCC[C@@H]3SC[C@@H]4NC(=O)N[C@@H]43)nn2)c1`, the figures for the Ki in data set [1] and in data set [2] were 0.71 µM and above 16 µM, respectively. For the same compound, the “growth inhibition (GI)” value in data set [3] is above 40%.

For the compound `O=C1N[C@H]2[C@H](CS[C@H]2CCCCCc2cn(Cc3ccccc3Cl)nn2)N1`, the Ki is above 10 µM in data set [1] and above 16 µM in data set [2].

Turning to `Cc1ccc2oc(=O)n(CCCCn3cc(CCCCC[C@@H]4SC[C@@H]5NC(=O)N[C@@H]54)nn3)c2c1`, the Ratio Ki in data set [6] is above 1000. Also, the inhibition constant Ki in data set [7] was determined as 0.09 µM.

With `O=C1N[C@H]2[C@H](CS[C@H]2CCCCCc2cn(Cc3cccc(I)c3)nn2)N1`, the Ki in data set [1] was above 10 µM; in data set [2], above 16 µM.

Take `Nc1cccc(Cn2cc(CCCCC[C@@H]3SC[C@@H]4NC(=O)N[C@@H]43)nn2)c1`: the results for the inhibition constant Ki in data set [1] and in data set [2] were above 10 µM and above 16 µM, respectively.

For the compound `O=C1N[C@H]2[C@H](CS[C@H]2CCCCCc2cn(Cc3ccc(I)cc3)nn2)N1`, the Ki was 0.56 µM in data set [1] and above 16 µM in data set [2]. Besides, in data set [3], the “growth inhibition (GI)” value is above 40%.

Regarding `O=C1N[C@H]2[C@H](CS[C@H]2CCCCCc2cn(Cc3cccc(Cl)c3)nn2)N1`, the Ki in data set [1] was 0.39 µM; in data set [2], above 16 µM. In addition, in data set [3], the “growth inhibition (GI)” value is on record as above 40%. For the same compound, the Activity in data set [5] was above 40 µg/mL.

For `O=C1N[C@H]2[C@H](CS[C@H]2CCCCCc2cn(Cc3ccccc3O)nn2)N1`, the Ki in data set [1] is above 10 µM; in data set [2] it was above 16 µM.

As for `COc1cccc(Cn2cc(CCCCC[C@@H]3SC[C@@H]4NC(=O)N[C@@H]43)nn2)c1`, the Ki in data set [1] is 1.1 µM; in data set [2], above 16 µM.

Regarding `Nc1ccccc1Cn1cc(CCCCC[C@@H]2SC[C@@H]3NC(=O)N[C@@H]32)nn1`, the inhibition constant Ki was 1.48 µM in data set [1] and above 16 µM in data set [2]. In data set [3], the “growth inhibition (GI)” value was above 40%. For the same compound, the “growth inhibition (GI)” value in data set [4] was “Active”.

Turning to `O=C1N[C@H]2[C@H](CS[C@H]2CCCCCc2cn(Cc3ccc(C(=O)O)cc3)nn2)N1`, the values for the Ki in data set [1] and in data set [2] were 0.67 µM and above 16 µM, respectively.

With `O=C1N[C@H]2[C@H](CS[C@H]2CCCCCc2cn(Cc3cccc(O)c3)nn2)N1`, the figures for the Ki in data set [1] and in data set [2] were above 10 µM and above 16 µM, respectively.

As for `O=C1N[C@H]2[C@H](CS[C@H]2CCCCCc2cn(Cc3ccc(Cl)cc3)nn2)N1`, the values for the Ki in data set [1] and in data set [2] were 1.1 µM and above 16 µM, respectively. Besides, the “growth inhibition (GI)” value in data set [3] was above 40%. In data set [5], the Activity was above 40 µg/mL.

As for `COc1ccc(Cn2cc(CCCCC[C@@H]3SC[C@@H]4NC(=O)N[C@@H]43)nn2)cc1`, the results for the Ki in data set [1] and in data set [2] were above 10 µM and above 16 µM, respectively.

On to `O=C1N[C@H]2[C@H](CS[C@H]2CCCCCc2cn(Cc3ccc(F)cc3)nn2)N1`, for which the inhibition constant (Ki) in data set [1] is 0.6 µM; in data set [2], above 16 µM. Also, in data set [3], the “growth inhibition (GI)” value is on record as above 40%. For the same compound, the Activity in data set [5] is above 40 µg/mL.

Values taken from ChEMBL document CHEMBL3864176, “New Series of BPL Inhibitors To Probe the Ribose-Binding Pocket of Staphylococcus aureus Biotin Protein Ligase” (ACS Med Chem Lett, 2016).
